The source of these data is ChEMBL document CHEMBL2040727, “Substituted thiazoles VI. Synthesis and antitumor activity of new 2-acetamido- and 2 or 3-propanamido-thiazole analogs” (2012).

Molecules are shown by their SMILES. Bounds are passed on as bounds.

What all share (format): functional
The nature of assay [1]: Growth inhibition of human NCI-ADR-RES cells at 10 uM after 48 hrs by coulter counter analysis. Conditions: read-out: GI. The method, boiled down: (§1)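 Single-dose NCI 60-line panel screen of test compounds. Cells grown in RPMI 1640 with 10% FBS. Compounds dissolved in DMSO, then diluted in phosphate buffer saline (final DMSO below 1%). Wells run in duplicate at 6 × 10⁴ cells/ml. Controls held PBS and DMSO at matching dilutions. Incubation 48 h at 37 °C under humidified 5% CO2. Cells diluted tenfold in saline and counted by Coulter counter. Percent growth inhibition taken from mean-graph of treated-cell growth.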

For the next assay, the system named is SK-MEL-2. The experiment in a line: Growth inhibition of human SK-MEL-2 cells at 10 uM after 48 hrs by coulter counter analysis. The conditions noted are these: SK-MEL-2, 48 h, read-out: GI. The method, boiled down:
as §1

The next assay has as its system OVCAR-3. The experiment in a line: Growth inhibition of human OVCAR3 cells at 10 uM after 48 hrs by coulter counter analysis. The conditions noted are these: OVCAR-3, 48 h, read-out: GI. An outline of the steps:
as §1

In the next assay the test system is SF-295. In words: Growth inhibition of human SF295 cells at 10 uM after 48 hrs by coulter counter analysis. The conditions noted are these: SF-295, 48 h, read-out: GI. The method, boiled down:
as §1

The next assay concerns A549. In words: Growth inhibition of human A549/ATCC cells at 10 uM after 48 hrs by coulter counter analysis. The conditions noted are these: A549, 48 h, read-out: GI. An outline of the steps:
as §1

In another assay the test system is MOLT-4. In words: Growth inhibition of human MOLT4 cells at 10 uM after 48 hrs by coulter counter analysis. The conditions noted are these: MOLT-4, 48 h, read-out: GI. An outline of the steps:
as §1

A further assay deals with SNB-19. The experiment in a line: Growth inhibition of human SNB19 cells at 10 uM after 48 hrs by coulter counter analysis. The conditions noted are these: SNB-19, 48 h, read-out: GI. An outline of the steps:
as §1

The subject of the next assay is HL-60(TB). The experiment in a line: Growth inhibition of human HL-60(TB) cells at 10 uM after 48 hrs by coulter counter analysis. The conditions noted are these: HL-60, 48 h, read-out: GI. An outline of the steps:
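Cells grown in RPMI 1640 with 10% FBS. Compound was dissolved in DMSO and diluted in PBS (under 1% DMSO final), then added in duplicate wells to culture at 6 × 10⁴ cells/ml. PBS/DMSO vehicle controls were included. Incubated at 37 °C, humidified 5% CO₂, for 48 h. Cells were diluted 10-fold in saline and Coulter-counted. Single-dose NCI-60 screen, read as percent growth inhibition.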

For a further assay, the system named is MCF7. In words: Growth inhibition of human MCF7 cells at 10 uM after 48 hrs by coulter counter analysis. Conditions: MCF7, 48 h, read-out: GI. An outline of the steps: as §1
The next assay relates to NCI-H460. In words: Growth inhibition of human NCI-H460 cells at 10 uM after 48 hrs by coulter counter analysis. Conditions: NCI-H460, 48 h, read-out: GI. The method, boiled down: as §1
The next assay concerns SNB-75. The experiment in a line: Growth inhibition of human SNB75 cells at 10 uM after 48 hrs by coulter counter analysis. The conditions noted are these: SNB-75, 48 h, read-out: GI. An outline of the steps: (§2)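 Single-dose screen in the NCI 60 cell line panel. Cells grown in RPMI 1640 with 10% FBS. Compounds dissolved in DMSO and diluted in phosphate buffered saline, final DMSO under 1%. Duplicate wells seeded from culture at 6 × 10⁴ cells/ml. Incubated 48 h at 37 °C, humidified, 5% CO2. Cells diluted tenfold in saline and Coulter-counted. Percent growth inhibition computed against PBS/DMSO controls.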

A further assay deals with NCI-H522. The experiment in a line: Growth inhibition of human NCI-H522 cells at 10 uM after 48 hrs by coulter counter analysis. Conditions: NCI-H522, 48 h, read-out: GI. The method, boiled down:
as §1

Another assay relates to KM12. The experiment in a line: Growth inhibition of human KM12 cells at 10 uM after 48 hrs by coulter counter analysis. The conditions noted are these: KM12, 48 h, read-out: GI. An outline of the steps: as §1
Another assay deals with U-251. The experiment in a line: Growth inhibition of human U251 cells at 10 uM after 48 hrs by coulter counter analysis. Conditions: U-251, 48 h, read-out: GI. The method, boiled down:
as §2

A further assay has as its system HOP-92. In words: Growth inhibition of human HOP92 cells at 10 uM after 48 hrs by coulter counter analysis. Conditions: HOP-92, 48 h, read-out: GI. The method, boiled down:
as §1

The test system of a further assay is SR. The experiment in a line: Growth inhibition of human SR cells at 10 uM after 48 hrs by coulter counter analysis. Conditions: read-out: GI. The method, boiled down: as §2
A further assay relates to EKVX. The experiment in a line: Growth inhibition of human EKVX cells at 10 uM after 48 hrs by coulter counter analysis. Conditions: read-out: GI. The method, boiled down: as §1
The test system of another assay is DU-145. The experiment in a line: Growth inhibition of human DU145 cells at 10 uM after 48 hrs by coulter counter analysis. The conditions noted are these: DU-145, 48 h, read-out: GI. An outline of the steps:
as §1

The next assay relates to HCT-116. In words: Growth inhibition of human HCT116 cells at 10 uM after 48 hrs by coulter counter analysis. Conditions: HCT-116, 48 h, read-out: GI. The method, boiled down: as §1
In another assay the test system is ACHN. In words: Growth inhibition of human ACHN cells at 10 uM after 48 hrs by coulter counter analysis. Conditions: read-out: GI. The method, boiled down:
as §1

A further assay has as its system COLO 205. The experiment in a line: Growth inhibition of human COLO205 cells at 10 uM after 48 hrs by coulter counter analysis. The conditions noted are these: COLO 205, 48 h, read-out: GI. An outline of the steps: as §1
A further assay deals with M14. The experiment in a line: Growth inhibition of human M14 cells at 10 uM after 48 hrs by coulter counter analysis. The conditions noted are these: M14, 48 h, read-out: GI. An outline of the steps:
as §1

The subject of the next assay is UACC-257. In words: Growth inhibition of human UACC257 cells at 10 uM after 48 hrs by coulter counter analysis. Conditions: UACC-257, 48 h, read-out: GI. An outline of the steps:
as §2

The subject of a further assay is SK-OV-3. The experiment in a line: Growth inhibition of human SKOV3 cells at 10 uM after 48 hrs by coulter counter analysis. The conditions noted are these: SK-OV-3, 48 h, read-out: GI. The method, boiled down: as §1
The test system of the next assay is TK-10. The experiment in a line: Growth inhibition of human TK10 cells at 10 uM after 48 hrs by coulter counter analysis. Conditions: TK-10, 48 h, read-out: GI. An outline of the steps: as §2

Regarding `Cc1cnc(NC(=O)CN2CCN(C)CC2)s1`, the inhibition of growth at 10 µM (in [1]; in the assay with SK-MEL-2; with OVCAR-3; with SF-295; with A549; in the assay with MOLT-4) was under 10% each time. The inhibition of growth at 10 µM in the assay with SNB-19, in the assay with HL-60(TB), with MCF7, with NCI-H460, with SNB-75 and with NCI-H522 was under 10% each time. Further, the inhibition of growth at 10 µM with KM12 is under 10%; in the assay on U-251, under 10%; with HOP-92, under 10%; in the assay on SR, 51.8%; in the assay with EKVX it was under 10%; with DU-145, under 10%. The inhibition of growth at 10 µM with HCT-116, with ACHN, in the assay with COLO 205 and in the assay on M14 was under 10% each time.

In the case of `Cc1cnc(NC(=O)CN2CCN(c3ccccc3)CC2)s1`, the inhibition of growth at 10 µM (in assay [1]; in the assay on SK-MEL-2; in the assay on OVCAR-3; in the assay with SF-295; in the assay with A549; in the assay with MOLT-4) was under 10% throughout. Besides, the inhibition of growth at 10 µM in the assay with SNB-19, in the assay on HL-60(TB), in the assay on MCF7, in the assay with NCI-H460, in the assay with SNB-75 and in the assay with NCI-H522 was under 10% in each case. Moreover, the inhibition of growth at 10 µM with KM12 is under 10%; in the assay with U-251, under 10%; with HOP-92, under 10%; in the assay with SR it was under 10%; in the assay with EKVX it was 12.1%; with DU-145 it was under 10%. Besides, the inhibition of growth at 10 µM with HCT-116, in the assay on ACHN, with COLO 205 and in the assay on M14 was under 10% throughout.

For the compound `Cc1cnc(NC(=O)CCN2CCN(c3ccccc3)CC2)s1`, the inhibition of growth at 10 µM (in [1]; with SK-MEL-2; with OVCAR-3; with SF-295; in the assay on A549; in the assay with MOLT-4) was under 10% each time. Further, the inhibition of growth at 10 µM in the assay on SNB-19, in the assay with HL-60(TB), in the assay on MCF7, in the assay with NCI-H460, with SNB-75 and in the assay on NCI-H522 was under 10% each time. Also, the inhibition of growth at 10 µM with KM12 was under 10%; in the assay with U-251, under 10%; with HOP-92 it was under 10%; in the assay on SR it was 14.3%; in the assay on EKVX, 11.4%; in the assay on DU-145, under 10%. Further, the inhibition of growth at 10 µM in the assay with HCT-116, in the assay with ACHN, with COLO 205 and in the assay on M14 was under 10% in each case.

As to `CCOC(=O)c1sc(NC(=O)CN(C)C)nc1C`, the inhibition of growth at 10 µM (in assay [1]; with SK-MEL-2; with OVCAR-3; in the assay on SF-295; in the assay with A549; with MOLT-4) was under 10% throughout. The inhibition of growth at 10 µM in the assay on SNB-19, in the assay on HL-60(TB), with MCF7, with NCI-H460, in the assay on SNB-75 and with NCI-H522 was under 10% each time. Further, the inhibition of growth at 10 µM in the assay with KM12, in the assay on U-251, in the assay with HOP-92, in the assay with SR, in the assay with EKVX and in the assay on DU-145 was under 10% in each case. Further, the inhibition of growth at 10 µM in the assay with HCT-116, with ACHN, with COLO 205 and with M14 was under 10% throughout.

Take `CCOC(=O)c1sc(NC(=O)CCN2CCOCC2)nc1C`: the inhibition of growth at 10 µM (in assay [1]; in the assay on SK-MEL-2; with OVCAR-3; in the assay with SF-295; with A549; in the assay on MOLT-4) was under 10% in each case. The inhibition of growth at 10 µM with SNB-19, with HL-60(TB), in the assay on MCF7, with NCI-H460, in the assay on SNB-75 and with NCI-H522 was under 10% each time. The inhibition of growth at 10 µM is under 10% in the assay on KM12; under 10% in the assay with U-251; 21.9% in the assay with HOP-92; under 10% with SR; under 10% in the assay with EKVX; under 10% in the assay on DU-145. Further, the inhibition of growth at 10 µM in the assay on HCT-116, with ACHN, with COLO 205 and in the assay with M14 was under 10% in each case.

As to `CC(C(=O)Nc1nccs1)N1CCN(C)CC1` (stereo not given), the inhibition of growth at 10 µM (in assay [1]; in the assay on SK-MEL-2; in the assay with OVCAR-3; in the assay with SF-295; with A549; in the assay with MOLT-4) was under 10% each time. Further, the inhibition of growth at 10 µM was under 10% in the assay with SNB-19; 11.2% with HL-60(TB); under 10% with UACC-257; under 10% in the assay with MCF7; under 10% in the assay on NCI-H460; 15.5% with SNB-75. In addition, the inhibition of growth at 10 µM in the assay on NCI-H522, in the assay on KM12, in the assay with U-251, in the assay with HOP-92, in the assay with SR and in the assay on EKVX was under 10% each time. Besides, the inhibition of growth at 10 µM in the assay on DU-145, in the assay with HCT-116, in the assay on ACHN, in the assay on SK-OV-3, with TK-10 and with COLO 205 was under 10% each time. Moreover, the inhibition of growth at 10 µM in the assay on M14 is under 10%.
